How the values were obtained:
Assay type in all cases: functional
[1] = test system: SW-620; test: Antitumor activity against human SW620 cells xenografted in immunodeficient Swiss athymic mouse assessed as maximum inhibition of tumor volume at 10 mg/kg/day, sc for 48 hrs on days 7 to 9 and measured on day 10 relative to control; details: SW-620, 96 h, time 4 day
Procedure, shortened: (§1)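 Male Swiss athymic nude mice, 8-12 wk; tumor cells (1×10^6-1×10^7, 50:50 Matrigel) implanted s.c. on flank. Randomized (n = 8-11) at 0.2-0.5 cm3. AZD1152 in Tris buffer pH 9, or vehicle (0.3 mol/L Tris), by 48-h s.c. osmotic mini-pump infusion (two 24-h pumps in sequence). Caliper volumes up to 3×/week; growth inhibition from change in control vs treated volume; one-tailed t test.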

[2] = test system: SW-620; test: Antitumor activity against human SW620 cells xenografted in immunodeficient Swiss athymic mouse assessed as inhibition of tumor volume at 25 mg/kg/day, ip for 4 days on days 6 to 9 and measured on day 24 relative to control; details: SW-620, 456 h, time 19 day
Procedure, shortened: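 Male Swiss nude mice bearing s.c. flank SW620 xenografts (cells in Matrigel), randomized (n = 8-11) at 0.2-0.3 cm3. AZD1152 in Tris buffer pH 9, or vehicle, given as a once-daily i.v. or i.p. bolus. Caliper volumes up to 3×/week; inhibition from change in control vs treated volume; one-tailed t test.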

[3] = test system: SW-620; test: Antitumor activity against human SW620 cells xenografted in Swiss nude mouse assessed as inhibition in PhH3 level at 2.5 mg/kg/day, sc measured over 48 hrs by flow cytometry analysis relative to control
Procedure, shortened: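 Male nude mice with palpable s.c. SW620 tumors (n = 4/group) received AZD1152 (0.5-150 mg/kg/d) or vehicle by constant 48-h s.c. mini-pump infusion. Tumors were then excised, fixed and disaggregated. Flow cytometry with propidium iodide gave DNA content (2N, 4N, >4N), and rabbit anti-PhH3 with fluorescein anti-rabbit IgG gave PhH3-positive cells (%).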

[4] = test system: SW-620; test: Antitumor activity against human SW620 cells xenografted in immunodeficient Swiss athymic mouse assessed as inhibition of tumor volume at 150 mg/kg/day, sc for 48 hrs on days 7 to 9 and measured on day 23 relative to control; details: SW-620, 408 h, time 17 day; procedure, shortened: as §1
[5] = test system: SW-620; test: Antitumor activity against human SW620 cells xenografted in immunodeficient Swiss athymic mouse assessed as maximum inhibition of tumor volume at 25 mg/kg/day, sc for 48 hrs on days 7 to 9 and measured on day 14 relative to control; details: SW-620, 192 h, time 8 day; procedure, shortened: as §1

CCN(CCCOc1ccc2c(Nc3cc(CC(=O)Nc4cccc(F)c4)[nH]n3)ncnc2c1)CCOP(=O)(O)O [BARASERTIB]
inhibition in vivo at 10 mg/kg/day [1]: 55% | inhibition in vivo at 25 mg/kg/day [2]: 54% | inhibition in vivo at 2.5 mg/kg/day [3]: 69% | inhibition in vivo at 150 mg/kg/day [4]: 87% | inhibition in vivo at 25 mg/kg/day [5]: 65%
